Calls of active or inactive are those of the source. The calls are words filed in the database; no cut-off is given here.
Assays:
Acetylcholinesterase = Acetylcholinesterase (Electrophorus electricus, UniProt O42275); assay: Inhibition of electric eel AChE using acetylthiocholine iodide as substrate preincubated for 10 mins followed by substrate addition and measured for 10 mins by Ellman's method
[1] = target: Cholinesterase (Equus caballus) (UniProt P81908); assay: Inhibition of equine serum BChE at 100 uM using butyrylthiocholine iodide as substrate preincubated for 10 mins followed by substrate addition and measured for 10 mins by Ellman's method relative to control; details: time 20.0 min
Sequence of Cholinesterase (Equus caballus) (P81908 whole entry): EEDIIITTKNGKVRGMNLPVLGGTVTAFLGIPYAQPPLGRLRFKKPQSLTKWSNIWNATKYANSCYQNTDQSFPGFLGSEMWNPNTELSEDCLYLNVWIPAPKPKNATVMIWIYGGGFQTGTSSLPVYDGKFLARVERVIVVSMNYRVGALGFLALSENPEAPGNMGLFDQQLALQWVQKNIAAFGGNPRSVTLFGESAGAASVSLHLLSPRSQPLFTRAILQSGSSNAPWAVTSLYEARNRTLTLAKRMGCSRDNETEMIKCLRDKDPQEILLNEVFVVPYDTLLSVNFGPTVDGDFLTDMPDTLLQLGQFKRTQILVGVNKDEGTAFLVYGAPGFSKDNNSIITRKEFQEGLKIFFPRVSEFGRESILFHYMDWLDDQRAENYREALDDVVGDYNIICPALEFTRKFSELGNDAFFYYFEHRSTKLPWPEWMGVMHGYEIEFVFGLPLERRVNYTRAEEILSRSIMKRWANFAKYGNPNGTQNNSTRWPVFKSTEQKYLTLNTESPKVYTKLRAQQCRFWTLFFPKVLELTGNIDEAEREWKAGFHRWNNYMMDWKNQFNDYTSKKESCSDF
In short: (§1)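 Ellman single-concentration screen in 50 mM Tris-HCl pH 8.0 with DTNB (6.8 mM stock) and 1% DMSO. Enzyme solution 0.4 U/mL AChE or 0.8 U/mL BChE. Compound and enzyme preincubated 10 min at 25 °C, then ATI (10 mM stock) or BTI (30 mM stock) added. A412 followed for 10 min, blank-subtracted, % inhibition versus no-compound control. Triplicate.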

[2] = target: Acetylcholinesterase (Electrophorus electricus) (UniProt O42275); assay: Inhibition of electric eel AChE at 100 uM using acetylthiocholine iodide as substrate preincubated for 10 mins followed by substrate addition and measured for 10 mins by Ellman's method relative to control; details: time 20.0 min; in short: as §1
Sequence of Acetylcholinesterase (Electrophorus electricus) (O42275 24-633 limits assumed): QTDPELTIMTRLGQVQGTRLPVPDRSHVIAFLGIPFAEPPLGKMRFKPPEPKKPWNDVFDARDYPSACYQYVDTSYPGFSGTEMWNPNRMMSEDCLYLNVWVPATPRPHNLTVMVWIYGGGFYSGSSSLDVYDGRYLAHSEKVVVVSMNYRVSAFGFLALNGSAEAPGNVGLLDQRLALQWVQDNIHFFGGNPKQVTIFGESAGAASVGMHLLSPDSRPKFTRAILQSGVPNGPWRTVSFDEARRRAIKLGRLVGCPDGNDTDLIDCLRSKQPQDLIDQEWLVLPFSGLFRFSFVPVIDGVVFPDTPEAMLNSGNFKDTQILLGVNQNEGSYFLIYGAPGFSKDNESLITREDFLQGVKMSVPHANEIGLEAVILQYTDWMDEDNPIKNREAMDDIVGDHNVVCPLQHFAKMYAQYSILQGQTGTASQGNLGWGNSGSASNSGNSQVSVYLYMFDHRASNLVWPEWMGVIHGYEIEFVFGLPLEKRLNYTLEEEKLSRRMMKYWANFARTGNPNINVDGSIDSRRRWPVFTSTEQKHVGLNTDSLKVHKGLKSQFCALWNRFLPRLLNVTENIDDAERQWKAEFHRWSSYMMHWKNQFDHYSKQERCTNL

[3] = Antioxidant activity assessed as trolox equivalent of AAPH radical scavenging activity at 10 uM measured every min for 90 mins by ORAC-FL assay; assay type: functional
In short: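 ORAC-FL in 75 mM phosphate buffer pH 7.4. Sample and fluorescein (150 nM final) preincubated 15 min at 37 °C, then AAPH (12 mM final) added. Fluorescence (ex 485/em 535 nm) read each minute for 90 min. Net AUC after blank subtraction, converted to Trolox equivalents from a Trolox curve (0.5–8, final; Trolox = 1). Duplicate wells, three independent assays.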

THP-1 [4] = assay: Antiinflammatory activity in LPS-induced human THP-1 cells assessed as reduction in nitric oxide release at 10 uM peincubated for 1 hr followed by LPS stimulation and measured after 24 hrs by ELISA; assay type: functional, cell-based; details: time 25.0 hrs
In short: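 THP-1 cells plated overnight at 4×10⁴ cells/well, given test compound 1 h before 100 ng/ml LPS (E. coli O111:B4), then incubated 24 h. Cell-free supernatants stored at −20 °C, then NO measured by ELISA kit (sensitivity 1,12 […]) from a standard curve. Untreated cells as negative control, LPS-only as positive control. At least triplicate.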

THP-1 [5] = assay: Antiinflammatory activity in LPS-induced human THP-1 cells assessed as reduction in TNFalpha release at 10 uM peincubated for 1 hr followed by LPS stimulation and measured after 24 hrs by EIA; assay type: functional, cell-based; details: time 25.0 hrs
In short: (§2)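 THP-1 cells grown in RPMI 1640 with 10% FCS, penicillin and streptomycin at 37 °C, 5% CO2, then plated overnight at 4×10⁴ cells/well. Test compound added 1 h before 100 ng/ml E. coli O111:B4 LPS; 24 h incubation. Untreated and LPS-only controls. […]; cytokine read by EIA at 450 nm against a standard curve. At least triplicate.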

THP-1 [6] = assay: Antiinflammatory activity in LPS-induced human THP-1 cells assessed as reduction in IL6 release at 10 uM peincubated for 1 hr followed by LPS stimulation and measured after 24 hrs by EIA; assay type: functional, cell-based; details: time 25.0 hrs; in short: as §2
THP-1 [7] = assay: Antiinflammatory activity in LPS-induced human THP-1 cells assessed as reduction in IL1beta release at 10 uM peincubated for 1 hr followed by LPS stimulation and measured after 24 hrs by EIA; assay type: functional, cell-based; details: time 25.0 hrs; in short: as §2
Cholinesterase = Cholinesterase (Equus caballus, UniProt P81908); assay: Inhibition of equine serum BChE using butyrylthiocholine iodide as substrate preincubated for 10 mins followed by substrate addition and measured for 10 mins by Ellman's method
Sequence of Cholinesterase (P81908 whole entry): as the sequence (P81908 whole entry) above
In short: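 BChE (0.8 U/mL solution) preincubated with inhibitor 10 min at 25 °C in Tris-HCl pH 8.0 with DTNB and 1% DMSO, then BTI (30 mM stock) added. A412 read over 10 min, blank-corrected. IC50 from log[inhibitor] versus % inhibition. Triplicate, mean ± SD.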

[8] = target: Amyloid-beta precursor protein (Homo sapiens) (UniProt P05067); assay: Inhibition of amyloid beta (1 to 42) (unknown origin) self-induced aggregation at 50 uM by Thioflavin T based fluorometric assay relative to control
Sequence of Amyloid-beta precursor protein (Homo sapiens) (P05067 whole entry): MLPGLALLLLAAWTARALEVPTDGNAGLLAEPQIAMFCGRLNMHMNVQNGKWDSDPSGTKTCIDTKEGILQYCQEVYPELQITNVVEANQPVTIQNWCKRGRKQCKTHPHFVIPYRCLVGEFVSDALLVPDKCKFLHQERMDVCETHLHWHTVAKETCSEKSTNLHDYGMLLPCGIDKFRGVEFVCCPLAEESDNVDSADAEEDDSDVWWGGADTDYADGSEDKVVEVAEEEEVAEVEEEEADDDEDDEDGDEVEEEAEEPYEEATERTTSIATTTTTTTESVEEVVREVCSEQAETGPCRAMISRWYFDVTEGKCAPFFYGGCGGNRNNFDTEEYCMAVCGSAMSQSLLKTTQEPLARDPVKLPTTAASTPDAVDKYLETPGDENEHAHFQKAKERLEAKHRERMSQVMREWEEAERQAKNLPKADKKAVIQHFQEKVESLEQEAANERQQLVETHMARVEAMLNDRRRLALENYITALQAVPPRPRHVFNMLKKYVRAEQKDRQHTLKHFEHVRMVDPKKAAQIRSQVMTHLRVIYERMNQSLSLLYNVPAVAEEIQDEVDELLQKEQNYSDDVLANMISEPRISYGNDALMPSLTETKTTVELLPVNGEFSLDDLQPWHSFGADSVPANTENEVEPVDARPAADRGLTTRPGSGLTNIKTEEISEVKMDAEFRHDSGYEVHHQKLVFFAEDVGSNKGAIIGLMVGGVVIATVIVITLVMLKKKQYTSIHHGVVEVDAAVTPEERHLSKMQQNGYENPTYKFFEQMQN
In short: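 Thioflavin T fluorometric assay of Aβ1-42 self-aggregation, with inhibitor and Aβ42 both at 50 (equimolar). Samples dissolved in DMSO. Result given as % inhibition, mean of two independent experiments each run in triplicate.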

Sequence of Acetylcholinesterase (O42275 whole entry): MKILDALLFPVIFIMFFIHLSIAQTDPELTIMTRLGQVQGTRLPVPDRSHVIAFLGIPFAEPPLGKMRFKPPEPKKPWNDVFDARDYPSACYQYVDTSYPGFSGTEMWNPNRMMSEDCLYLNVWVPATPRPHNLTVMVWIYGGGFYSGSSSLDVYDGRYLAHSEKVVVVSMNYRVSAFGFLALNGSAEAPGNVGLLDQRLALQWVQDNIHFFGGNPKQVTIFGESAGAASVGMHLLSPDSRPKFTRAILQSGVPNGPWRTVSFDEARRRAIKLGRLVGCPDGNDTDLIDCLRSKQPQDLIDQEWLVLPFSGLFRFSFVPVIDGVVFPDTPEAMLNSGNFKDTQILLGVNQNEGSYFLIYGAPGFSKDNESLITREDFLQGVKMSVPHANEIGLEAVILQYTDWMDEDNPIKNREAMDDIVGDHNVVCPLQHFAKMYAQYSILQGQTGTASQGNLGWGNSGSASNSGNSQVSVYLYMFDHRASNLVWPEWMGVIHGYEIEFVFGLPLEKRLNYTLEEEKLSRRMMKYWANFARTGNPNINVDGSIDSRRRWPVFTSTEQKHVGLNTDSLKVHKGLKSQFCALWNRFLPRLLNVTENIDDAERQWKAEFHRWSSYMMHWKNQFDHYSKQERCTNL

| Structure (SMILES) | IC50 (Acetylcholinesterase) | inhibition [1] | inhibition [2] | Activity [3] | Activity (THP-1 [4]) | Activity (THP-1 [5]) | Activity (THP-1 [6]) | Activity (THP-1 [7]) | IC50 (Cholinesterase) | inhibition [8] |
| --- | --- | --- | --- | --- | --- | --- | --- | --- | --- | --- |
| CN(CCC(=O)Nc1ccc2c(c1)oc(=O)n2C)Cc1ccccc1 | 52.4 µM | 42% | 58% | 4.3 equiv | – | – | – | – | – | – |
| Cn1c(=O)sc2cc(NC(=O)CCCN3CCN(Cc4ccccc4)CC3)ccc21 | 1.96 µM | < 10% | 93% | 3.91 equiv | Active | Active | Active | Active | – | – |
| Cn1c(=O)oc2cc(NC(=O)CCN3CCN(c4ccc(Cl)cc4)CC3)ccc21 | – | < 10% | 30% | 3.95 equiv | – | – | – | – | – | – |
| Cc1ccc(N2CCN(CCC(=O)Nc3ccc4c(c3)oc(=O)n4C)CC2)cc1 | – | < 10% | 33% | 4.03 equiv | – | – | – | – | – | – |
| O=C(CCN1CCN(Cc2ccccc2)CC1)Nc1ccc2nc(-c3ccccc3)oc2c1 | – | < 10% | < 10% | 2.68 equiv | – | – | – | – | – | – |
| Cc1ccc(N2CCN(CCC(=O)Nc3ccc4c(c3)sc(=O)n4C)CC2)cc1 | – | < 10% | 35% | 4.31 equiv | – | – | – | – | – | – |
| Cn1c(=O)sc2cc(C(=O)CCN3CCC(c4ccccc4)CC3)ccc21 | 4.32 µM | 79% | 81% | 3.1 equiv | – | – | – | – | 14 µM | – |
| Cn1c(=O)sc2cc(NC(=O)CCN3CCN(Cc4ccccc4)CC3)ccc21 | 2.34 µM | < 10% | 92% | 4.08 equiv | Active | Active | Active | Active | – | – |
| Cn1c(=O)sc2cc(NC(=O)CCN3CCN(Cc4ccc(F)cc4)CC3)ccc21 | 7.09 µM | 52% | 74% | 4.1 equiv | – | – | – | – | 37.6 µM | – |
| COc1ccc(N2CCN(CCC(=O)Nc3ccc4c(c3)sc(=O)n4C)CC2)cc1 | – | < 10% | 31% | 4.55 equiv | – | – | – | – | – | – |
| Cn1c(=O)sc2cc(NC(=O)CCN3CCN(c4ccc(C(F)(F)F)cc4)CC3)ccc21 | – | < 10% | 36% | 4.1 equiv | – | – | – | – | – | – |
| COc1ccc(CN2CCN(CCC(=O)Nc3ccc4c(c3)sc(=O)n4C)CC2)cc1 | – | < 10% | 39% | 4.28 equiv | – | – | – | – | – | – |
| CN(CCC(=O)Nc1ccc2c(c1)sc(=O)n2C)Cc1ccccc1 | 49.5 µM | 70% | 63% | 3.9 equiv | – | – | – | – | 42 µM | – |
| Cn1c(=O)oc2cc(NC(=O)CCCN3CCN(Cc4ccccc4)CC3)ccc21 | 6 µM | < 10% | 94% | 3.97 equiv | Active | Active | Active | Active | – | – |
| Cn1c(=O)sc2cc(NC(=O)CCCN3CCC(c4ccccc4)CC3)ccc21 | – | 90% | 32% | 2.93 equiv | Active | Active | Active | Active | 9.65 µM | – |
| Cn1c(=O)sc2cc(NC(=O)CCCCN3CCN(Cc4ccccc4)CC3)ccc21 | 14 µM | < 10% | 87% | 2.67 equiv | – | – | – | – | – | – |
| Cn1c(=O)sc2cc(NC(=O)CCN3CCN(c4ccc(Cl)cc4)CC3)ccc21 | – | < 10% | 32% | 4.43 equiv | – | – | – | – | – | – |
| Cn1c(=O)sc2cc(NC(=O)CCN3CCN(c4ccc(F)cc4)CC3)ccc21 | – | < 10% | 37% | 4.03 equiv | – | – | – | – | – | – |
| Cn1c(=O)oc2cc(NC(=O)CCN3CCN(Cc4ccccc4)CC3)ccc21 | 6.94 µM | 30% | 81% | 3.78 equiv | Active | Active | Active | Active | – | – |

| Structure (SMILES) | IC50 (Acetylcholinesterase) | inhibition [1] | inhibition [2] | Activity [3] | Activity (THP-1 [4]) | Activity (THP-1 [5]) | Activity (THP-1 [6]) | Activity (THP-1 [7]) | IC50 (Cholinesterase) | inhibition [8] |
| --- | --- | --- | --- | --- | --- | --- | --- | --- | --- | --- |
| Cn1c(=O)sc2cc(NC(=O)CCN3CCN(Cc4ccc(Cl)cc4)CC3)ccc21 | – | < 10% | 37% | 4.01 equiv | – | – | – | – | – | – |
| Cn1c(=O)oc2cc(NC(=O)CCN3CCN(Cc4ccc(F)cc4)CC3)ccc21 | 16.1 µM | 21% | 66% | 3.92 equiv | – | – | – | – | – | – |
| O=S1(=O)OC(c2ccc(O)cc2)(c2ccc(O)cc2)c2ccccc21 | – | – | – | – | – | – | – | – | – | 32.2% |
| COc1ccc(N2CCN(CCC(=O)Nc3ccc4c(c3)oc(=O)n4C)CC2)cc1 | – | < 10% | 29% | 4.28 equiv | – | – | – | – | – | – |
| Cn1c(=O)sc2cc(NC(=O)CCN3CCN(c4ccccc4)CC3)ccc21 | – | < 10% | 34% | 4.24 equiv | – | – | – | – | – | – |
| Cn1c(=O)sc2cc(NC(=O)CCN3CCN(Cc4ccc(C(F)(F)F)cc4)CC3)ccc21 | – | < 10% | 35% | 4.45 equiv | – | – | – | – | – | – |
| Cn1c(=O)oc2cc(NC(=O)CCN3CCN(c4ccc(F)cc4)CC3)ccc21 | – | < 10% | 35% | 3.85 equiv | – | – | – | – | – | – |
| Cn1c(=O)oc2cc(NC(=O)CCN3CCN(Cc4ccc(C(F)(F)F)cc4)CC3)ccc21 | – | < 10% | 35% | 3.96 equiv | – | – | – | – | – | – |
| Cn1c(=O)oc2cc(NC(=O)CCN3CCC(c4ccccc4)CC3)ccc21 | – | < 10% | 25% | 4.09 equiv | – | – | – | – | – | – |
| Cn1c(=O)oc2cc(NC(=O)CCN3CCC(Cc4ccccc4)CC3)ccc21 | 24.6 µM | 47% | 64% | 3.87 equiv | – | – | – | – | – | – |
| Cn1c(=O)oc2cc(NC(=O)CCCCN3CCN(Cc4ccccc4)CC3)ccc21 | 30.9 µM | < 10% | 82% | 2.63 equiv | – | – | – | – | – | – |
| COc1ccc(CN2CCN(CCC(=O)Nc3ccc4c(c3)oc(=O)n4C)CC2)cc1 | – | < 10% | 38% | 4.2 equiv | – | – | – | – | – | – |
| O=C(CCN1CCN(Cc2ccccc2)CC1)Nc1ccc2nc(-c3ccccc3)sc2c1 | – | < 10% | < 10% | 2.64 equiv | – | – | – | – | – | – |
| Cn1c(=O)oc2cc(NC(=O)CCN3CCN(c4ccc(C(F)(F)F)cc4)CC3)ccc21 | – | < 10% | 35% | 3.9 equiv | – | – | – | – | – | – |
| Cn1c(=O)sc2cc(NC(=O)CCN3CCC(c4ccccc4)CC3)ccc21 | 60.3 µM | 81% | 60% | 4.31 equiv | – | – | – | – | 11.1 µM | – |
| Cn1c(=O)oc2cc(C(=O)CCN3CCN(Cc4ccccc4)CC3)ccc21 | 0.89 µM | < 10% | 97% | 3.03 equiv | Active | Active | Active | Active | – | – |
| Cn1c(=O)oc2cc(NC(=O)CCN3CCN(Cc4ccc(Cl)cc4)CC3)ccc21 | – | < 10% | 40% | 4.19 equiv | – | – | – | – | – | – |
| Cn1c(=O)sc2cc(NC(=O)CCN3CCC(Cc4ccccc4)CC3)ccc21 | 31.9 µM | 60% | 62% | 4.01 equiv | – | – | – | – | 75.4 µM | – |
| Cn1c(=O)oc2cc(NC(=O)CCN3CCN(c4ccccc4)CC3)ccc21 | – | < 10% | 32% | 4.02 equiv | – | – | – | – | – | – |

Source: ChEMBL document CHEMBL4706649, “Design, synthesis and biological evaluation of new benzoxazolone/benzothiazolone derivatives as multi-target agents against Alzheimer's disease” (Eur J Med Chem, 2021)
